This is an account of results in ChEMBL document CHEMBL4622988, “Elucidation of Mechanism for Ligand Efficacy at Leukotriene B4 Receptor 2 (BLT2)” (ACS Med Chem Lett, 2020).

Assay [1] has as its target T1, Leukotriene B4 receptor 2 (Homo sapiens, UniProt Q9NPC1).
T1 sequence (Q9NPC1 whole entry): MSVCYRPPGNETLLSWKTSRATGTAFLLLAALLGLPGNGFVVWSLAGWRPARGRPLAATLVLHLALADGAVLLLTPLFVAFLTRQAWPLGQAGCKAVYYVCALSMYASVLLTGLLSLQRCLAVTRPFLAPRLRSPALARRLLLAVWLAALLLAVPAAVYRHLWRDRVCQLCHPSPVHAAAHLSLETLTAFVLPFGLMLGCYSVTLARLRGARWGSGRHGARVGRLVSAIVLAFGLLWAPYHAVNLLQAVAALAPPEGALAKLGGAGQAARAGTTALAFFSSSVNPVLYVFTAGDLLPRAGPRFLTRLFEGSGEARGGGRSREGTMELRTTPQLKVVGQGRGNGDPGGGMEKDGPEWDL
The assay can be described thus: Displacement of [3H]LTB4 from HA-epitope tagged human BLT2 expressed in CHOK1 cells incubated for 60 mins by liquid scintillation counting method. In kind it is cell-based, CHO-K1. Put shortly:
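Competition binding: test ligand competed with 3H-LTB4 for binding to membranes prepared from cells expressing BLT2.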

In assay [2] the test system is CHO-K1. Nature of the assay: Agonist activity at HA-epitope tagged human BLT2 Y271A/N275A double mutant expressed in CHOK1 cells assessed as induction of chemotactic motility at 100 nM incubated for 2 hrs by hematoxylin and eosin staining based optical microscopic method. In kind it is cell-based. In a few lines: (§1)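 CHO cells were transfected with wild-type BLT2, the Y271A mutant or the Y271A/N275A double mutant, then exposed to agonist to induce chemotactic motility. Migrating cells were fixed and stained with hematoxylin/eosin for counting.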

Assay [3] has as its target T2, Leukotriene B4 receptor 2 (Homo sapiens) (UniProt Q9NPC1).
T2 sequence (whole entry): T1 sequence (Q9NPC1 whole entry)
The assay can be described thus: Agonist activity at HA-epitope tagged human BLT2 expressed in CHOK1 cells assessed as induction of chemotactic motility at 100 nM incubated for 2 hrs by hematoxylin and eosin staining based optical microscopic method. The settings on record: CHO-K1. Format: cell-based. Put shortly: as §1

Assay [4] has as its system CHO-K1. Nature of the assay: Agonist activity at HA-epitope tagged human BLT2 Y271A mutant expressed in CHOK1 cells assessed as induction of chemotactic motility at 100 nM incubated for 2 hrs by hematoxylin and eosin staining based optical microscopic method. In kind it is cell-based. Put shortly:
as §1

In assay [5] the test system is CHO-K1. The assay can be described thus: Agonist activity at HA-epitope tagged human BLT2 Y271A/N275A double mutant expressed in CHOK1 cells assessed as induction of chemotactic motility at 300 nM incubated for 2 hrs by hematoxylin and eosin staining based optical microscopic method. Format: cell-based. Put shortly:
as §1

For assay [6], the system named is CHO-K1. The assay can be described thus: Agonist activity at HA-epitope tagged human BLT2 Y271A mutant expressed in CHOK1 cells assessed as induction of chemotactic motility at 300 nM incubated for 2 hrs by hematoxylin and eosin staining based optical microscopic method. In kind it is cell-based. Put shortly: as §1
Assay [7] addresses T2, Leukotriene B4 receptor 2 (Homo sapiens). Nature of the assay: Agonist activity at HA-epitope tagged human BLT2 expressed in CHOK1 cells assessed as induction of chemotactic motility at 300 nM incubated for 2 hrs by hematoxylin and eosin staining based optical microscopic method. Format: cell-based. The note with it: CHO-K1. Put shortly:
as §1

Calls of active or inactive are those of the source. No cut-off for these calls is given here.

`CCCCC(=O)N(Cc1ccc(-c2ccccc2C)cc1)c1ccccc1`: the Kd result in assay [1] (cho-k1) is listed as “Not Active”.

Take `CCCCC[C@H](O)/C=C/C=C/C/C=C\CCCC(=O)O`: the result in the assay with CHO-K1 [2] and with CHO-K1 [4] was inactive. Further, in assay [3], the result was Active.

With `CCCCC/C=C\C[C@H](O)/C=C/C=C\C/C=C\CCCC(=O)O`, the outcome with CHO-K1 [5] was inactive. In addition, the result (in the assay with CHO-K1 [6]; in assay [7]) was Active.

In the case of `CCCCC/C=C\C[C@@H](O)/C=C/C=C/C=C\[C@@H](O)CCCC(=O)O`, the result in the assay on CHO-K1 [5] was inactive. The outcome (with CHO-K1 [6]; in assay [7]) was Active.

`CCCCC(=O)N(Cc1ccc(-c2ccccc2C(=O)O)cc1)c1ccccc1`: the outcome with CHO-K1 [2] and in the assay on CHO-K1 [4] was inactive. Besides, the outcome in assay [3] was Active. In addition, the dissociation constant (Kd) in assay [1] (read-out: Kd) stood at 14.7 nM.
